# Laboratory results published in ChEMBL document CHEMBL3576866, “Discovery of a Cyclic Boronic Acid β-Lactamase Inhibitor (RPX7009) with Utility vs Class A Serine Carbapenemases” (J Med Chem, 2015).
# Legend:
# [1] = biological target: Beta lactamase TEM-1 (Klebsiella pneumoniae) (UniProt Q7B899); experiment: Inhibition of Klebsiella pneumoniae KP1087 TEM-1 assessed as biapenem MIC at 4 ug/ml by broth microdilution method
# Outline: (§1)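 Carbapenem MIC by CLSI broth microdilution (M07-A9), carbapenem titrated with inhibitor held at fixed 4 μg/mL, against clinical serine-carbapenemase-producing strain KP1087 (KPC-2, CTX-M-15, SHV-11, TEM-1; double porin mutant).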
# [2] = biological target: T1, Beta-lactamase SHV-1 (Klebsiella pneumoniae) (UniProt P0AD64); experiment: Inhibition of Klebsiella pneumoniae KP1082 SHV-1 assessed as meropenem MIC at 4 ug/ml by broth microdilution method
# T1 sequence (whole entry): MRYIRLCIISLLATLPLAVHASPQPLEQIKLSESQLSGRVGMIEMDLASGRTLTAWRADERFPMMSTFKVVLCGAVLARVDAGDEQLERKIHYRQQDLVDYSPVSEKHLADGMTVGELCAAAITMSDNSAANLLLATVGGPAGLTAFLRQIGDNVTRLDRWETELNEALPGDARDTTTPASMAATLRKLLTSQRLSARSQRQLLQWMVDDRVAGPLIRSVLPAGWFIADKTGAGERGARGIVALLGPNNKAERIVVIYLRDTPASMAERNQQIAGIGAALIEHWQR
# Outline: (§2)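 CLSI broth microdilution (M07-A9, 2012) MIC of the carbapenem against clinical serine carbapenemase-producing strain, tested alone and with the inhibitor held at a fixed 4 μg/mL.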
# Klebsiella pneumoniae [3] = experiment: Inhibition of Klebsiella pneumoniae KP1008 KPC-2 assessed as meropenem MIC at 4 ug/ml by broth microdilution method; outline: as §2
# Klebsiella oxytoca [4] = experiment: Inhibition of Klebsiella oxytoca KX1017 SHV-30 assessed as meropenem MIC at 4 ug/ml by broth microdilution method
# [5] = biological target: T2, Class A carbapenemase (Enterobacter cloacae) (UniProt A7WP95); experiment: Inhibition of Enterobacter cloacae ECL1058 KPC-3 assessed as meropenem MIC at 4 ug/ml by broth microdilution method
# T2 sequence (whole entry): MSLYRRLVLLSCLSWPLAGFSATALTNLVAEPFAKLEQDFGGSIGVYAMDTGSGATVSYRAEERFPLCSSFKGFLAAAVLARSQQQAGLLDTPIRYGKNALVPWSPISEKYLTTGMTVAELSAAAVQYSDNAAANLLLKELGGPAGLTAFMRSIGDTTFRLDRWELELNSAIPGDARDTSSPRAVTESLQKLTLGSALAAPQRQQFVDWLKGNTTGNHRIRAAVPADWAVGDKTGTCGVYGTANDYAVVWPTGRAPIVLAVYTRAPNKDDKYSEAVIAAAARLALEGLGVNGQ
# [6] = Cmax in rat at 100 mg/kg, iv administered as 0.5 hrs infusion by HPLC-MS method; type: ADME, organism-based; set-up: dose 100 mg/kg, route intravenous; settings: in vivo
# [7] = Inhibition of elastase (unknown origin) using Suc-AAPA-pNA as substrate preincubated for 10 mins followed by substrate addition measured for 30 mins by spectrophotometric analysis; set-up: species or system Homo sapiens
# Outline: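 Elastase from a commercial source in 25 mM Tris-HCl, pH 8.0. Inhibitor at various concentrations was preincubated 10 min at 37 °C. Suc-AAPA-pNA (listed at 50 μM) was added and absorbance followed for 30 min. Rates were relative to untreated; IC50 is the concentration giving 50% inhibition.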
# [8] = AUC (0 to infinity) in rat at 1000 mg/kg, iv administered as 0.5 hrs infusion by HPLC-MS method; type: ADME, organism-based; set-up: dose 1000 mg/kg, route intravenous, time infinity; settings: in vivo
# [9] = Clearance in rat at 1000 mg/kg, iv administered as 0.5 hrs infusion by HPLC-MS method; type: ADME, organism-based; settings: in vivo
# Mus musculus = experiment: Toxicity in Swiss webster neutropenic mouse lung infection model up to 1000 mg/kg, administered every 2 hrs starting at 2 hrs; type: organism-based; settings: in vivo
# [10] = biological target: Beta-lactamase (Enterobacter cloacae) (UniProt P05364); experiment: Inhibition of Enterobacter cloacae ECL1002 AmpC assessed as cefepime MIC at 4 ug/ml by broth microdilution method
# Enterobacter cloacae [11] = experiment: Inhibition of Enterobacter cloacae EC1010 CMY-6 assessed as cefepime MIC at 4 ug/ml by broth microdilution method
# Outline: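 CLSI broth microdilution (M07-A9) against clinical strains expressing serine β-lactamases.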
# Enterobacter cloacae [12] = experiment: Inhibition of Enterobacter cloacae ECL1058 SHV-11 assessed as biapenem MIC at 4 ug/ml by broth microdilution method
# [13] = biological target: Carbapenem-hydrolyzing beta-lactamase KPC (Klebsiella oxytoca) (UniProt Q848S6); experiment: Inhibition of Klebsiella oxytoca KX1019 KPC-2 assessed as biapenem MIC at 4 ug/ml by broth microdilution method
# Klebsiella pneumoniae [14] = experiment: Inhibition of Klebsiella pneumoniae KP1004 SHV-11 assessed as biapenem MIC at 4 ug/ml by broth microdilution method; outline: as §2
# [15] = biological target: Beta-lactamase (Klebsiella pneumoniae) (UniProt Q93LQ9); experiment: Inhibition of Klebsiella pneumoniae KP1083 KPC-3 assessed as biapenem MIC at 4 ug/ml by broth microdilution method; outline: as §2
# [16] = biological target: T1, Beta-lactamase SHV-1 (Klebsiella pneumoniae); experiment: Inhibition of Klebsiella pneumoniae KP1083 SHV-1 assessed as biapenem MIC at 4 ug/ml by broth microdilution method; outline: as §2
# Klebsiella pneumoniae [17] = experiment: Inhibition of Klebsiella pneumoniae KP1084 SHV-11 assessed as ertapenem MIC at 4 ug/ml by broth microdilution method; outline: as §2
# Klebsiella oxytoca [18] = experiment: Inhibition of Klebsiella oxytoca KX1019 OXA-2 assessed as ertapenem MIC at 4 ug/ml by broth microdilution method
# [19] = biological target: Carbapenem-hydrolyzing beta-lactamase KPC (Klebsiella pneumoniae) (UniProt Q9F663); experiment: Inhibition of Klebsiella pneumoniae KP1083 KPC-3 assessed as imipenem MIC at 4 ug/ml by broth microdilution method
# [20] = biological target: Beta lactamase TEM-1 (Klebsiella pneumoniae) (UniProt Q7B899); experiment: Inhibition of Klebsiella pneumoniae KP1084 TEM-1 assessed as imipenem MIC at 4 ug/ml by broth microdilution method
# [21] = biological target: Beta lactamase TEM-1 (Klebsiella pneumoniae) (UniProt Q7B899); experiment: Inhibition of Klebsiella pneumoniae KP1087 TEM-1 assessed as imipenem MIC at 4 ug/ml by broth microdilution method; outline: as §1
# [22] = biological target: Class A carbapenemase KPC-2 (Escherichia coli) (UniProt A8DS27); experiment: Inhibition of Escherichia coli EC1007 KPC-3 assessed as imipenem MIC at 4 ug/ml by broth microdilution method
# [23] = biological target: T2, Class A carbapenemase (Enterobacter cloacae); experiment: Inhibition of Enterobacter cloacae ECL1058 KPC-3 assessed as imipenem MIC at 4 ug/ml by broth microdilution method
# Enterobacter cloacae [24] = experiment: Inhibition of Enterobacter cloacae ECL1058 SHV-11 assessed as imipenem MIC at 4 ug/ml by broth microdilution method
# Klebsiella oxytoca [25] = experiment: Inhibition of Klebsiella oxytoca KX1019 OXA-2 assessed as imipenem MIC at 4 ug/ml by broth microdilution method
smiles,measurement,setting,value
O=C(O)C[C@@H]1CC[C@H](NC(=O)Cc2cccs2)B(O)O1 [VABORBACTAM],MIC,[1],0.25 µg/mL
same,MIC,[2],< 0.06 µg/mL
same,MIC,Klebsiella pneumoniae [3],≤ 0.06 µg/mL
same,MIC,Klebsiella oxytoca [4],< 0.06 µg/mL
same,MIC,[5],< 0.06 µg/mL
same,Cmax,[6],231 µg/mL
same,IC50,[7],> 1000 µM
same,AUC(0-inf),[8],1040 µg·h/mL
same,clearance,[9],16.2 mL/min/kg
same,Activity,Mus musculus,Non-toxic
same,MIC,[10],0.5 µg/mL
same,MIC,Enterobacter cloacae [11],4 µg/mL
same,MIC,Enterobacter cloacae [12],< 0.06 µg/mL
same,MIC,[13],0.25 µg/mL
same,MIC,Klebsiella pneumoniae [14],≤ 0.06 µg/mL
same,MIC,[15],< 0.06 µg/mL
same,MIC,[16],< 0.06 µg/mL
same,MIC,Klebsiella pneumoniae [17],4 µg/mL
same,MIC,Klebsiella oxytoca [18],0.25 µg/mL
same,MIC,[19],0.13 µg/mL
same,MIC,[20],0.25 µg/mL
same,MIC,[21],0.25 µg/mL
same,MIC,[22],0.13 µg/mL
same,MIC,[23],0.25 µg/mL
same,MIC,Enterobacter cloacae [24],0.25 µg/mL
same,MIC,Klebsiella oxytoca [25],0.13 µg/mL
